According to ChEMBL document CHEMBL4311965, “Antimicrobial activity of amphipathic α,α-disubstituted β-amino amide derivatives against ESBL - CARBA producing multi-resistant bacteria; effect of halogenation, lipophilicity and cationic character” (Eur J Med Chem, 2019):
In brackets after ≈: the same amount, converted by molar mass.

Assays:
[1] = system: Pseudomonas aeruginosa; assay: Antibacterial activity against Pseudomonas aeruginosa PA01 DSM 19880 (ATCC 15692) cultured in MHB medium assessed as no bacterial growth incubated at 37 degC for 24 hrs by microdilution susceptibility test; assay type: functional; conditions: PAO1 DSM 19880 (ATCC 15692)
How it was run: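 Broth microdilution per CLSI M07-A9 with modifications. Inoculum about 2.5–3 x 10⁴ cells/mL in Mueller-Hinton broth, mixed 1:1 with test derivative. DMSO stocks diluted in double-distilled water, final DMSO <1%. Incubation 24 h at 37 °C (20 °C for C. glutamicum). Growth and sterility controls included; oxytetracycline reference.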

[2] = Selectivity index, ratio of EC50 for hemolytic activity against human RBC to MIC for antibacterial activity against Staphylococcus aureus ATCC 9144; assay type: toxicity; conditions: human red blood cells (RBC)
How it was run: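 Selectivity index is the RBC haemolysis EC50 divided by the MIC against the E. coli or S. aureus reference strain.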

[3] = system: Staphylococcus aureus; assay: Antibacterial activity against multidrug-resistant Staphylococcus aureus N315 cultured in MHB medium assessed as reduction in bacterial growth incubated for 24 hrs by microdilution susceptibility test; assay type: functional; conditions: N315, 24 h
How it was run: (§1)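 Broth microdilution per CLSI M07-A9 (modified). Working solutions made from concentrated DMSO stocks kept at r.t., diluted in double-distilled water, final DMSO <1%. Inoculum 1–1.2 x 10⁶ cells/mL in Mueller-Hinton broth, mixed 1:1 with compound. 37 °C, 24 h, four parallels. Read as OD₆₀₀. Where precipitation left residual OD, the point of major OD decrease was taken as the inhibitory concentration.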

[4] = system: Staphylococcus aureus; assay: Antibacterial activity against multidrug-resistant Staphylococcus aureus NCTC 10442 cultured in MHB medium assessed as reduction in bacterial growth incubated for 24 hrs by microdilution susceptibility test; assay type: functional; conditions: NCTC 10442, 24 h; how it was run: as §1
[5] = system: Staphylococcus aureus; assay: Antibacterial activity against multidrug-resistant Staphylococcus aureus 85/2082 cultured in MHB medium assessed as reduction in bacterial growth incubated for 24 hrs by microdilution susceptibility test; assay type: functional; conditions: 85/2082, 24 h; how it was run: as §1
[6] = system: Staphylococcus aureus; assay: Antibacterial activity against multidrug-resistant Staphylococcus aureus WIS cultured in MHB medium assessed as reduction in bacterial growth incubated for 24 hrs by microdilution susceptibility test; assay type: functional; how it was run: as §1
[7] = system: Staphylococcus aureus; assay: Antibacterial activity against multidrug-resistant Staphylococcus aureus IHT 99040 cultured in MHB medium assessed as reduction in bacterial growth incubated for 24 hrs by microdilution susceptibility test; assay type: functional; conditions: IHT 99040, 24 h; how it was run: as §1
[8] = system: Enterococcus faecium; assay: Antibacterial activity against multidrug-resistant Enterococcus faecium 50673722 cultured in BHIB medium assessed as reduction in bacterial growth incubated for 24 hrs by microdilution susceptibility test; assay type: functional; conditions: Enterococcus faecium, 50673722, 24 h
How it was run: (§2)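 Enterococci grown in Brain Heart Infusion broth, otherwise broth microdilution per CLSI M07-A9 (modified). Concentrated DMSO stocks kept at r.t. and diluted in double-distilled water, final DMSO <1%. Inoculum 1–1.2 x 10⁶ cells/mL mixed 1:1 with compound. 37 °C, 24 h, four parallels. OD₆₀₀ read-out, lowest concentration with no growth.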

[9] = system: Enterococcus faecium; assay: Antibacterial activity against multidrug-resistant Enterococcus faecium 50901530 cultured in BHIB medium assessed as reduction in bacterial growth incubated for 24 hrs by microdilution susceptibility test; assay type: functional; conditions: Enterococcus faecium, 50901530, 24 h; how it was run: as §2
[10] = system: Enterococcus faecium; assay: Antibacterial activity against multidrug-resistant Enterococcus faecium K36-18 cultured in BHIB medium assessed as reduction in bacterial growth incubated for 24 hrs by microdilution susceptibility test; assay type: functional; conditions: K36-18, 24 h; how it was run: as §2
[11] = system: Escherichia coli; assay: Antibacterial activity against multidrug-resistant Escherichia coli 50676002 producing New Delhi metallo-beta-lactamase-1 cultured in MHB medium assessed as reduction in bacterial growth incubated for 24 hrs by microdilution susceptibility test; assay type: functional; conditions: Escherichia coli, 50676002, 24 h; how it was run: as §1
[12] = system: Escherichia coli; assay: Antibacterial activity against multidrug-resistant Escherichia coli 50739822 producing New Delhi metallo-beta-lactamase-1 cultured in MHB medium assessed as reduction in bacterial growth incubated for 24 hrs by microdilution susceptibility test; assay type: functional; conditions: Escherichia coli, 50739822, 24 h; how it was run: as §1
[13] = system: Escherichia coli; assay: Antibacterial activity against multidrug-resistant Escherichia coli 50857972 producing imipenem-type carbapenemase-26 cultured in MHB medium assessed as reduction in bacterial growth incubated for 24 hrs by microdilution susceptibility test; assay type: functional; conditions: Escherichia coli, 50857972, 24 h; how it was run: as §1
[14] = system: Pseudomonas aeruginosa; assay: Antibacterial activity against multidrug-resistant Pseudomonas aeruginosa K34-73 producing Verona integron encoded metallo beta-lactamse-4 cultured in MHB medium assessed as reduction in bacterial growth incubated for 24 hrs by microdilution susceptibility test; assay type: functional; conditions: K34-73, 24 h; how it was run: as §1
[15] = system: Pseudomonas aeruginosa; assay: Antibacterial activity against multidrug-resistant Pseudomonas aeruginosa K44-24 producing imipenem-type carbapenemase-14 cultured in MHB medium assessed as reduction in bacterial growth incubated for 24 hrs by microdilution susceptibility test; assay type: functional; conditions: K44-24, 24 h; how it was run: as §1
[16] = system: Klebsiella pneumoniae; assay: Antibacterial activity against multidrug-resistant Klebsiella pneumoniae K47-25 producing carbapenemase-2 cultured in MHB medium assessed as reduction in bacterial growth incubated for 24 hrs by microdilution susceptibility test; assay type: functional; conditions: K47-25, 24 h; how it was run: as §1
[17] = system: Klebsiella pneumoniae; assay: Antibacterial activity against multidrug-resistant Klebsiella pneumoniae K66-45 producing New Delhi metallo-beta-lactamase-1 cultured in MHB medium assessed as reduction in bacterial growth incubated for 24 hrs by microdilution susceptibility test; assay type: functional; conditions: K66-45, 24 h; how it was run: as §1
[18] = system: Klebsiella pneumoniae; assay: Antibacterial activity against multidrug-resistant Klebsiella pneumoniae 50531633 producing New Delhi metallo-beta-lactamase-1 and oxcillinase-181 cultured in MHB medium assessed as reduction in bacterial growth incubated for 24 hrs by microdilution susceptibility test; assay type: functional; conditions: Klebsiella pneumoniae, 50531633, 24 h; how it was run: as §1
[19] = system: Klebsiella pneumoniae; assay: Antibacterial activity against multidrug-resistant Klebsiella pneumoniae 50625602 producing oxcillinase-245 cultured in MHB medium assessed as reduction in bacterial growth incubated for 24 hrs by microdilution susceptibility test; assay type: functional; conditions: Klebsiella pneumoniae, 50625602, 24 h; how it was run: as §1
[20] = system: Klebsiella pneumoniae; assay: Antibacterial activity against multidrug-resistant Klebsiella pneumoniae 50667959 producing Verona integron encoded metallo beta-lactamse-1 cultured in MHB medium assessed as reduction in bacterial growth incubated for 24 hrs by microdilution susceptibility test; assay type: functional; conditions: Klebsiella pneumoniae, 50667959, 24 h; how it was run: as §1
[21] = system: Acinetobacter baumannii; assay: Antibacterial activity against multidrug-resistant Acinetobacter baumannii K12-21 producing oxcillinase-58 cultured in MHB medium assessed as reduction in bacterial growth incubated for 24 hrs by microdilution susceptibility test; assay type: functional; conditions: K12-21, 24 h; how it was run: as §1
[22] = system: Acinetobacter baumannii; assay: Antibacterial activity against multidrug-resistant Acinetobacter baumannii K44-35 producing oxcillinase-23 cultured in MHB medium assessed as reduction in bacterial growth incubated for 24 hrs by microdilution susceptibility test; assay type: functional; conditions: K44-35, 24 h; how it was run: as §1
[23] = system: Acinetobacter baumannii; assay: Antibacterial activity against multidrug-resistant Acinetobacter baumannii K55-13 producing oxcillinase-24 cultured in MHB medium assessed as reduction in bacterial growth incubated for 24 hrs by microdilution susceptibility test; assay type: functional; conditions: K55-13, 24 h; how it was run: as §1

Compound	MIC [1]	selectivity ratio [2]	MIC [3]	MIC [4]	MIC [5]	MIC [6]	MIC [7]	MIC [8]	MIC [9]	MIC [10]	MIC [11]	MIC [12]	MIC [13]	MIC [14]	MIC [15]	MIC [16]	MIC [17]	MIC [18]	MIC [19]	MIC [20]	other results
NCCNCC(CN)(Cc1ccc(F)c2ccccc12)Cc1ccc(F)c2ccccc12	4 µg/mL (≈ 9.23 µM)	14	4 µg/mL (≈ 9.23 µM)	4 µg/mL (≈ 9.23 µM)	4 µg/mL (≈ 9.23 µM)	4 µg/mL (≈ 9.23 µM)	8 µg/mL (≈ 18.5 µM)	4 µg/mL (≈ 9.23 µM)	4 µg/mL (≈ 9.23 µM)	4 µg/mL (≈ 9.23 µM)	8 µg/mL (≈ 18.5 µM)	4 µg/mL (≈ 9.23 µM)	8 µg/mL (≈ 18.5 µM)	16 µg/mL (≈ 36.9 µM)	16 µg/mL (≈ 36.9 µM)	8 µg/mL (≈ 18.5 µM)	8 µg/mL (≈ 18.5 µM)	4 µg/mL (≈ 9.23 µM)	8 µg/mL (≈ 18.5 µM)	8 µg/mL (≈ 18.5 µM)	MIC [21]: 8 µg/mL (≈ 18.5 µM); MIC [22]: 8 µg/mL (≈ 18.5 µM); MIC [23]: 16 µg/mL (≈ 36.9 µM)
N=C(N)NCCNC(=O)C(CNC(=N)N)(Cc1ccc(F)c2ccccc12)Cc1ccc(F)c2ccccc12	8 µg/mL (≈ 15 µM)	165	4 µg/mL (≈ 7.52 µM)	4 µg/mL (≈ 7.52 µM)	4 µg/mL (≈ 7.52 µM)	4 µg/mL (≈ 7.52 µM)	4 µg/mL (≈ 7.52 µM)	16 µg/mL (≈ 30.1 µM)	4 µg/mL (≈ 7.52 µM)	16 µg/mL (≈ 30.1 µM)	32 µg/mL (≈ 60.2 µM)	32 µg/mL (≈ 60.2 µM)	32 µg/mL (≈ 60.2 µM)	> 32 µg/mL	> 32 µg/mL	> 32 µg/mL	> 32 µg/mL	> 32 µg/mL	> 32 µg/mL	> 32 µg/mL	MIC [21]: > 32 µg/mL; MIC [22]: > 32 µg/mL; MIC [23]: > 32 µg/mL
N=C(N)NCCNC(=O)C(CNC(=N)N)(Cc1cc(Br)cc(Br)c1)Cc1cc(Br)cc(Br)c1	4 µg/mL (≈ 5.63 µM)	206	2 µg/mL (≈ 2.81 µM)	2 µg/mL (≈ 2.81 µM)	2 µg/mL (≈ 2.81 µM)	2 µg/mL (≈ 2.81 µM)	2 µg/mL (≈ 2.81 µM)	4 µg/mL (≈ 5.63 µM)	4 µg/mL (≈ 5.63 µM)	4 µg/mL (≈ 5.63 µM)	8 µg/mL (≈ 11.3 µM)	8 µg/mL (≈ 11.3 µM)	8 µg/mL (≈ 11.3 µM)	16 µg/mL (≈ 22.5 µM)	16 µg/mL (≈ 22.5 µM)	32 µg/mL (≈ 45 µM)	16 µg/mL (≈ 22.5 µM)	16 µg/mL (≈ 22.5 µM)	16 µg/mL (≈ 22.5 µM)	16 µg/mL (≈ 22.5 µM)	MIC [21]: 16 µg/mL (≈ 22.5 µM); MIC [22]: 16 µg/mL (≈ 22.5 µM); MIC [23]: 16 µg/mL (≈ 22.5 µM)
N=C(N)NCCNC(=O)C(CNC(=N)N)(Cc1cc(C(F)(F)F)cc(C(F)(F)F)c1)Cc1cc(C(F)(F)F)cc(C(F)(F)F)c1	4 µg/mL (≈ 5.99 µM)	101	4 µg/mL (≈ 5.99 µM)	8 µg/mL (≈ 12 µM)	8 µg/mL (≈ 12 µM)	8 µg/mL (≈ 12 µM)	8 µg/mL (≈ 12 µM)	8 µg/mL (≈ 12 µM)	4 µg/mL (≈ 5.99 µM)	8 µg/mL (≈ 12 µM)	32 µg/mL (≈ 47.9 µM)	32 µg/mL (≈ 47.9 µM)	32 µg/mL (≈ 47.9 µM)	16 µg/mL (≈ 24 µM)	32 µg/mL (≈ 47.9 µM)	> 32 µg/mL	> 32 µg/mL	> 32 µg/mL	> 32 µg/mL	> 32 µg/mL	MIC [21]: > 32 µg/mL; MIC [22]: > 32 µg/mL; MIC [23]: > 32 µg/mL
